Source: PubChem BioAssay (several laboratories)
In the library only some 2.9% were active in any assay of this set; here they are far more common.
Calb FLC: C. albicans growth inhibition with fluconazole, primary screen, CaCi-2 strain, Alamar Blue fluorescence; C. albicans CaCi-2 (fluconazole-resistant clinical isolate) + fluconazole, 48 h; 300,000 tested, 0.57% active; growth inhibition, % (concentration not given with the values); AID 1979, 2009;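 active = growth inhibition above about 58% in most replicates, limit read from the data, passing the limit was not always enough; inconclusive = exactly half the replicates above a set limit; inactive = most replicates below a set limit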;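 also: all wells also contain fluconazole at 8 µg/ml as a sub-toxic cotreatment; 0% = median of DMSO wells and 100% = median of geldanamycin control wells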
H9c2 TAG inh: inhibitors of triacylglycerol accumulation, primary screen, cell-based, uHTS, fluorescence, H9c2. H9c2 cells, Nile Red lipid (TAG) fluorescence; cells loaded with 200 µM oleic acid. inhibition, % at 12.5 µM. 230,000 tested, 0.66% active. AID 651582, 2012;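 active = pattern-corrected inhibition of lipid staining of at least 50% with the nuclear-stain viability signal not falling by more than 50%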;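 also: 0% = DMSO wells and 100% = triacsin C control wells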
MC4R antagonist: MC4R antagonists of cAMP signaling, primary screen, cell-based, TR-FRET, antagonist arm of biased-ligand search; Melanocortin receptor 4 (Homo sapiens), P32245; AID 540295, 2011; MC4R-expressing cells, MTII-stimulated cAMP, LANCE TR-FRET; inhibition, % at 6.5 µM; 360,000 tested, 0.48% active;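 active = inhibition above its plate's cutoff, the mean of tested wells on that plate plus 3 SD, cut at about 29% in these data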;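 also: 0% = Melanotan II alone and 100% = Melanotan II plus saturating MCL0020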
Target sequence (P32245 whole entry, looked up): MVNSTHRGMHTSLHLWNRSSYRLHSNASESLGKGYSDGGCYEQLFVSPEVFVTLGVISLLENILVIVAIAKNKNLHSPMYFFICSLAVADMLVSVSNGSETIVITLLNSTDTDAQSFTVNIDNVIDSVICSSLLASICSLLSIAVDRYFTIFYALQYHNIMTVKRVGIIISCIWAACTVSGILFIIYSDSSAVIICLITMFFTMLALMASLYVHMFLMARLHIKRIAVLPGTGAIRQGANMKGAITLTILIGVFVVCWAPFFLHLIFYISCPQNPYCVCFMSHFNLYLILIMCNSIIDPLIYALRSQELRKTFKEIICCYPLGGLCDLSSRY
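Assay system: human MC4R-expressing U2OS cells; reagent: Melanotan II stimulation of cells; dosing: 6.5 µM single dose; timing: compound 30 min, challenge 1 h, detection 1 h; signal: TR-FRET cAMP assay; replicates: one well per compound, no replicates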
Efflux pump mplx: inhibitors of Candida efflux pumps in yeast, primary screen, S. cerevisiae, Nile Red, multiplex | inhibition, % at 10 µM | 330,000 tested, 0.44% active | S. cerevisiae Candida pump triplex;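 active = plate passing quality check with inhibition over a set limit, or well fluorescence over plate mean plus 4 SD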;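 also: Nile Red retained in pooled yeast measured as flow cytometry median fluorescence; 0% = buffer negative control and 100% = Enniatin B positive control; higher means more Nile Red kept so more efflux inhibition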
MC4R barr agon: MC4R agonists recruiting beta-arrestin, primary screen, cell-based, luminescence, agonist arm of biased-ligand search; 360,000 tested, 0.98% active; Melanocortin receptor 4 (Homo sapiens), P32245; AID 540308, 2011; activation, % at 8.9 µM; U2OS MC4R beta-arrestin complementation; percent of melanotan II response, DMSO zero;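 active = activation above a per-plate cutoff, the mean activation of sample wells on that plate plus 3 SD, cut at about 8% in these data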
GalR3 antag: GalR3 antagonists in HEK293 cells, primary screen, cell-based, fluorescence readout. Galanin receptor type 3 (Homo sapiens), O60755. HEK293 GalR3-CNG cAMP membrane potential fluorescence; galR3 body fused to GalR1 C-terminus. inhibition, % at 3 µM. 360,000 tested, 0.44% active. AID 651719, 2012;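 active = inhibition above the screen-wide average plus 3 SD, cut at about 13% in these data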;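 also: forskolin and galanin both at EC90 stimulate the cells; cAMP rise reported by CNG channel membrane potential dye signal; 0% = forskolin plus galanin with DMSO and 100% = forskolin alone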
Target sequence (O60755 1-299 limits assumed): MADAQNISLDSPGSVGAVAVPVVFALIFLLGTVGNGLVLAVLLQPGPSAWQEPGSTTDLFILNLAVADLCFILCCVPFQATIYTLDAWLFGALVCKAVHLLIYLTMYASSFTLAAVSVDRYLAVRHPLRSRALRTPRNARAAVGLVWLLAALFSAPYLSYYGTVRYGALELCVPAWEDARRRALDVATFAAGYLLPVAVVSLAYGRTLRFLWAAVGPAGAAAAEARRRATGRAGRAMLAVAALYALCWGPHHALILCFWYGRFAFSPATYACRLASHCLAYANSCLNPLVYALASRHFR
MC4R barr ag: MC4R beta-arrestin agonists, retest, confirmation, cell-based, luminescence, U2OS; 2,400 tested, 31% active; U2OS MC4R beta-arrestin recruitment; scaled DMSO 0%, Melanotan II 100%; activation, % at 8.9 µM; shares compounds with MC4R barr agon;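 active = mean activation across replicates above the hit cutoff set in the earlier primary screen, cut at about 8% in these data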
MOR DOR agonist: agonists of MOR-DOR heterodimerization, counter-screen for MC4R biased agonist project, cell-based, luminescence; shares compounds with MC4R barr agon; U2OS PathHunter beta-arrestin, beta-gal luminescence; percent of deltorphin B response, DMSO zero; activation, % at 9.2 µM; 2,400 tested, 5.8% active; AID 602194, 2012;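 active = mean activation across replicates exceeds the hit threshold derived in the earlier primary screen, cut at about 18% in these data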;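 also: 100% = deltorphin B at 0.9 µM final and 0% = DMSO alone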
Active calls of the source: *; ? = inconclusive; · = no result shown.

SMILES	Calb FLC	H9c2 TAG inh	MC4R antagonist	Efflux pump mplx	MC4R barr agon	GalR3 antag	MC4R barr ag	MOR DOR agonist
O=C(Nc1ccc(N2CCCC2)cc1)c1ccc(Br)cc1	-16.9	·	22.3	0.0	17.7*	1.9	2.5	3.7
O=C(N/N=C/c1sc(N2CCOCC2)nc1-c1ccccc1)c1ccc(O)cc1	-1.7	5.2	-0.5	0.0	-2.5	-4.2	·	·
CCCCCCCCCCOC(=O)Cn1c(COc2ccccc2)[n+](C)c2ccccc21	41.0	·	-3.8	0.2	18.1*	-6.3	29.1*	22.8*
CC1=CC2=NC(=O)/C(=C\c3cccn3CCOc3ccc(C)c(C)c3)C(=N)N2O1	-15.1	·	-1.9	-0.2	13.7*	-4.1	-2.6	5.2
C(=N\Nc1nc2ccccc2[nH]1)/c1ccccc1	-3.5	13.4	1.7	-0.1	1.2	-1.9	·	·
COc1ccc(-c2cc(NC(=O)Cc3c(C)[nH]c4ccccc34)ccc2Nc2cccnc2)cc1OC	·	·	·	·	·	-0.7	·	·
Cc1ccc2nc(-c3ccc(NC(=O)CN4C(=O)NC(C)(c5ccc(OC(F)F)cc5)C4=O)cc3)sc2c1 (stereo not given)	-10.3	22.8	21.1	-0.4	18.1*	-8.5	7.2	5.9
CCOC(=O)CSc1nc2cc(OCC)ccc2cc1C#N	22.5	·	-1.8	-0.2	30.8*	-4.0	4.9	9.7
Cc1ccccc1N1CCN(S(=O)(=O)c2nnc(NC(=O)CC(C)C)s2)CC1	-4.5	3.7	-1.3	0.4	12.9*	·	1.1	6.1
CCOC(=O)N(C)C[C@@H]1OCc2cn(nn2)CCCC(=O)N([C@H](C)CO)C[C@H]1C	·	·	·	·	·	-6.7	·	·
CCOC(=O)c1c(CN2CCN(C)CC2)n(-c2ccccc2)c2cc(Br)c(O)cc12	-4.0	10.8	3.7	-0.1	1.9	3.1	·	·
COc1ccc(-c2csc3nc(C)nc(N4CCCCC4)c23)cc1OC	10.3	6.3	4.7	0.3	9.6*	-4.0	-0.7	4.3
COc1cc(N)ccc1C(=O)O	17.1	-30.8	-5.8	-0.1	-0.9	-3.8	·	·
CCNC(=O)C1(C)CCCN1C(=O)c1c(F)cccc1F (stereo not given)	·	-3.4	-0.2	·	-0.5	-7.3	·	·
OC[C@H]1O[C@@H](n2cnc3c(NCc4ccco4)ncnc32)[C@H](O)[C@@H]1O	·	63.5	20.2	·	-0.8	-5.7	·	·
Clc1ccc(Sc2oc(/C=N/n3cnnc3)cc2Br)cc1	19.6	·	-0.9	0.1	-0.2	-3.1	·	·
O=C(Nc1ccc2c(c1)OCO2)c1ccc2c(c1)OCO2	0.7	·	14.8	-0.4	1.2	-4.1	·	·
CCOCCCNS(=O)(=O)c1ccccc1	-11.0	·	19.5	0.2	0.1	-6.4	·	·
Cc1ccc([C@H]2C[C@]34CN(Cc5ccccc5)S(=O)(=O)[C@H]3C[C@H]2O4)cc1	·	·	·	·	·	-2.0	·	·
O=C1NC[C@H](CCCCN2CCN(CCc3ccc(O)cc3)C(=O)C2=O)N(CCC2CCCCC2)C1=O	·	·	·	·	·	-3.8	·	·
O=S(=O)(c1cccs1)N1CCCc2nc(-c3ccccc3)ccc21	·	·	·	·	·	-5.8	·	·
COc1ccc2cc(CNCCOCCOCCNCc3ccc4cc(OC)ccc4c3)ccc2c1	·	138.0	4.9	·	17.5*	-7.3	57.9*	20.1*
CCOc1ccc2nc(NC(=O)c3cccc(-c4cc5ccccc5oc4=O)c3)sc2c1	8.8	21.5	2.1	0.0	23.9*	-4.8	13.3*	2.3
CC1=C(O)C(=O)C(c2c(C)cc(C)c(Br)c2C)=C(O)C1=O	·	6.7	6.2	·	-4.3	-1.6	·	·
CCOc1ccc(N/C=C/C(=O)c2ccccc2)c([N+](=O)[O-])c1	-3.7	·	-12.4	0.5	27.1*	-1.6	3.7	3.0
SMILES	Calb FLC	H9c2 TAG inh	MC4R antagonist	Efflux pump mplx	MC4R barr agon	GalR3 antag	MC4R barr ag	MOR DOR agonist
CCc1nc2ccc(C(=O)NCCOc3ccc(OC)cc3)cn2c1N(C)C(=O)Cc1ccccc1	·	1.2	-2.0	·	-1.5	-5.9	·	·
CCOC(=O)c1c(NC(=O)COC(=O)c2nccnc2N)sc2c1CCC2	·	12.9	-4.4	0.0	15.7*	-4.3	4.8	6.0
O=C(Nc1cccc(C(F)(F)F)c1)C1CC(=O)N(Cc2ccco2)C1 (stereo not given)	·	3.4	6.7	·	-0.9	-7.9	·	·
Cc1cc(C)nc(SCc2ccc(C(=O)N/N=C/c3cccc(O)c3O)cc2)n1	-0.6	·	5.1	-0.3	-1.3	4.5	·	·
COc1cc(C(=O)OCC(=O)NC(=O)NCc2ccccc2)ccc1OC(F)F	·	-19.7	-2.9	0.0	9.7*	-6.6	3.2	7.8
Cn1c(SCC(=O)NCc2ccccc2)nnc1-c1ccc(NC(=O)CCc2ccccc2)cc1	0.2	14.6	2.8	0.0	-0.4	-2.6	·	·
Cc1cccc(C)c1NC(=O)C1(C)CSCC(=O)N1CCC(C)C (stereo not given)	·	·	·	·	·	-5.6	·	·
CCOc1ccc(CNC(=O)Cn2c(=O)c3cccn3c3ccccc32)cc1	-14.5	·	4.7	-0.1	21.5*	2.4	2.4	2.6
O=C(Nc1cnn(C23CC4CC(CC(C4)C2)C3)c1)c1cc(-c2ccccc2)on1	20.0	·	0.3	0.1	11.8*	-2.3	0.3	1.9
Cc1ccccc1OCC(=O)N=Nc1c(O)n(C)c2ccccc12	-3.2	3.0	4.5	0.0	18.0*	-2.6	5.0	3.5
O=c1[nH]c(-c2ccc(-c3cccc(Cl)c3)o2)nc2ccccc12	·	-12.3	-3.0	0.0	12.6*	-2.4	-1.6	2.4
O=C(Nc1ccc(N2CCCC2)cc1)c1cccc(Cl)c1	-6.3	·	-5.3	0.0	11.2*	-0.6	-0.1	10.9
